Source: paper PMC6954317 (Bioorganic chemistry, 2019)
Like-named read-outs stand apart in the source and are kept apart here.

Assays:
[1] = target: SphK1 (Homo sapiens, UniProt Q9NYA1); experiment: SphK1 inhibition, fluorometric assay with NBD-sphingosine as substrate; assay type: biochemical
Summary of the method: (§1)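 Recombinant SphK1 or SphK2 at 100 nM in 30 mM Tris-HCl pH 7.4 with 150 mM NaCl, 10% glycerol, 0.05% Triton X-100 and 1% DMSO. Test compounds were dissolved in DMSO and screened at 650 μM; actives were then tested at several concentrations to derive IC50. NBD-sphingosine-1-phosphate formation was read by fluorescence (ex 550 nm, em 584 nm) at 37 °C.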

[2] = target: T1, SphK2 (Homo sapiens, UniProt Q9NRA0); conditions: read-out: inhibitory effect reported for K145 on SphK2; cited from earlier work
T1 sequence (Q9NRA0 1-654): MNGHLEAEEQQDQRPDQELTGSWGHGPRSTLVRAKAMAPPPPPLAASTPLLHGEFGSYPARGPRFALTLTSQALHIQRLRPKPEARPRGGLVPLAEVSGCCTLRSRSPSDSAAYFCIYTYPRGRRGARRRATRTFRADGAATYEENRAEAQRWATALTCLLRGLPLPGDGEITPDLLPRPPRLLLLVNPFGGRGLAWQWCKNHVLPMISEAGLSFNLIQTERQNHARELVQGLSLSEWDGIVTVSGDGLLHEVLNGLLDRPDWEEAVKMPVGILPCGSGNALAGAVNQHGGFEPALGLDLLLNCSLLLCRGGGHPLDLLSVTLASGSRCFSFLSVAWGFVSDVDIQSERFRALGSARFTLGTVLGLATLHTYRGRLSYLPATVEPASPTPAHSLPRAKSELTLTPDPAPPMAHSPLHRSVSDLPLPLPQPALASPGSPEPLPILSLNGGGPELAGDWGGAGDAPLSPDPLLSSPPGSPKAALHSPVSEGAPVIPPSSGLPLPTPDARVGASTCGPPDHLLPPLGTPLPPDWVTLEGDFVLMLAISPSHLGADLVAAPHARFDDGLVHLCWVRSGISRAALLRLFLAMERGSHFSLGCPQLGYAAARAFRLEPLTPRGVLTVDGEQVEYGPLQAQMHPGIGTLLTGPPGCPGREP

[3] = target: T1, SphK2; experiment: SphK2 inhibition, fluorometric assay with NBD-sphingosine as substrate; assay type: biochemical; conditions: read-out: IC50 for SphK2; 100 nM recombinant SphK2, NBD-sphingosine, 37 °C
Summary of the method: as §1

Chain of SphK1 (Q9NYA1 whole entry): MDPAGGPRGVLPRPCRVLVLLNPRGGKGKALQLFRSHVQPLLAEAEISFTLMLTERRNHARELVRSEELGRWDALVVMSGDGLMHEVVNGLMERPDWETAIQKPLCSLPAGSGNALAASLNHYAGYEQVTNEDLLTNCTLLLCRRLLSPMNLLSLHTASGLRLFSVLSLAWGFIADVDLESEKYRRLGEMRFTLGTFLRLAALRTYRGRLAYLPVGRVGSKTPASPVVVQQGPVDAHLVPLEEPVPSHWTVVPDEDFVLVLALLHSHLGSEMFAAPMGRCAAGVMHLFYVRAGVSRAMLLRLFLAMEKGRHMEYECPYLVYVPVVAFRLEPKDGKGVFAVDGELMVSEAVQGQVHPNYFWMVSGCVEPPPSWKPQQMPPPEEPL

Molecule	IC50 [1] [µM]	also measured
COc1cc2cc(CNc3ccc(Nc4nccc(-c5ccc6ccccc6c5)n4)cc3)c(=O)[nH]c2cc1OC [16b, 6,7-dimethoxy-3-(((4-((4-(naphthalen-2-yl)pyrimidin-2-yl)amino)phenyl)amino)methyl)quinolin −2(1H)-one]	18.7	–
CCCCOc1ccc(CCC=C2SC(=O)N(CCN)C2=O)cc1 [K145, 3-(2-amino-ethyl)-5-[3-(4-butoxyl-phenyl)-propylidene]-thiazolidine-2,4-dione]	–	IC50 [2]: 4.3 µM
3-((4-(4-chlorophenyl)pyrimidin-2-yl)-1-yl)oxymethyl) quinolin-2(1H)-ones [compound 9]	–	IC50 [3]: 18.2 µM
Oc1ccc(Nc2nccc(-c3ccc(Cl)cc3)n2)cc1 [4a, 4-((4-(4-chlorophenyl)pyrimidin-2-yl)amino)phenol]	43.9	–
COc1ccc2[nH]c(=O)c(/C=C/C(=O)c3ccc(Nc4nccc(-c5ccc6ccccc6c5)n4)cc3)cc2c1 [11b, (E)-6-methoxy-3-(3-(4-((4-(naphthalen-2-yl)pyrimidin-2-yl)amino)phenyl)-3-oxoprop-1-en-1-yl)quinolin-2(1H)-one]	–	selectivity SphK1 versus SphK2 ([1]; in words): selective inhibitory effect on SphK1
O=c1[nH]c2cc(O)c(O)cc2cc1CNc1ccc(Nc2nccc(-c3ccc4ccccc4c3)n2)cc1 [19b, 6,7-dihydroxy-3-(((4-((4-(naphthalene-2-yl)pyrimidin-2-yl)amino)phenyl)amino)methyl)quinolin-2(1H)-one]	15.7	–
COc1cc2cc(CNc3ccc(Nc4nccc(-c5ccc(Cl)cc5)n4)cc3)c(=O)[nH]c2cc1OC [16a, 3-(((4-((4-(4-chlorophenyl)pyrimidin-2-yl)amino)phenyl)amino)methyl)-6,7-dimethoxyquinolin-2(1H)-one]	59.1	–
COc1ccc2[nH]c(=O)c(/C=C/C(=O)c3ccc(Nc4nccc(-c5ccc(Cl)cc5)n4)cc3)cc2c1 [11a, (E)-3-(3-(4-((4-(4-chlorophenyl)pyrimidin-2-yl)amino)phenyl)-3-oxoprop-1-en-1-yl)-6-methoxyquinolin-2(1H)-one]	28.2	–
